Laboratory results as given in ChEMBL document CHEMBL4402562, “Discovery of Novel Peptidomimetic Boronate ClpP Inhibitors with Noncanonical Enzyme Mechanism as Potent Virulence Blockers in Vitro and in Vivo” (J Med Chem, 2020).
In brackets after ≈: the same amount, converted by molar mass. Activity calls are given as the source filed them. No cut-off for these calls is given here.

Tests used:
[1] = Toxicity in BALB/c mouse model of skin abscess infected with methicillin-resistant Staphylococcus aureus ATCC 33591 assessed as induction of adverse effects at 1.5 to 3 mg/kg injected into shaved area of skin once daily for 4 days measured every day; assay type: organism-based; conditions: in vivo, other, 96 h
Procedure, shortened: (§1)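 Female BALB/c mice, 6-8 weeks, n=5 per group, backs shaved and depilated 1 day before; 50 µL subcutaneous 1.7 × 10⁹ CFU/mL MRSA ATCC 33591. From 6 h post-infection, 40 µL vehicle, vancomycin 3 mg/kg, or compound 1.5 or 3 mg/kg injected at infection site once daily for 4 days; weight recorded daily. Skin homogenised in saline 12 h after last dose, plated on LB agar 37 °C ≥16 h; log10 CFU/abscess; t-test.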

[2] = Toxicity in BALB/c mouse model of skin abscess infected with methicillin-resistant Staphylococcus aureus ATCC 33591 assessed as increase in AST levels at 1.5 to 3 mg/kg injected into shaved area of skin once daily for 4 days measured on day 14; assay type: organism-based; conditions: in vivo, other, 96 h
Procedure, shortened: (§2)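 Infected BALB/c mice (n=5/group) dosed 1.5 or 3 mg/kg into the infected skin once daily for 4 days; blood collected on day 4 and day 14, centrifuged 3,500 rpm 15 min, serum biochemistry analysed.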

[3] = target: T1, ATP-dependent Clp protease proteolytic subunit (Staphylococcus aureus (strain NCTC 8325)) (UniProt Q2G036); experiment: Induction of thermal stabilization of ClpP in methicillin-resistant Staphylococcus aureus ATCC 33591 assessed as protein stability up to 83 degC pre-incubated for 2 hrs by CETSA method
T1 sequence (whole entry): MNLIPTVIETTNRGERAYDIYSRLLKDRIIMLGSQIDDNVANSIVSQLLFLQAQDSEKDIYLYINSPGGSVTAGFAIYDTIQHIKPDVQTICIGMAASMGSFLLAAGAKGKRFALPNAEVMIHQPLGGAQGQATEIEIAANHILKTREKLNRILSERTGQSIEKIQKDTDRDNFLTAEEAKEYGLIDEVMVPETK
Procedure, shortened: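 MRSA grown at 37 °C in TSB with DMSO or 100 µM compound 2 h; cells in TE buffer (~4×10⁹ CFU/mL), lysostaphin 37 °C 30 min; supernatant heated 5 min at set temperatures, 3 min RT, ice, spun 20,000 g 20 min; soluble ClpP by western blot with polyclonal anti-ClpP.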

Staphylococcus aureus [4] = experiment: Inhibition of virulence-related genes expression in methicillin-resistant Staphylococcus aureus ATCC 33591 assessed as reduction in psm expression at 4 to 16 uM by qPCR analysis relative to control; assay type: functional, organism-based
Procedure, shortened: (§3)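 Total RNA from 2×10⁸ CFU treated MRSA by liquid-nitrogen freeze-thaw and TRIzol; qPCR relative to gyrB endogenous control; three experiments, triplicate wells.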

[5] = Toxicity in BALB/c mouse model of skin abscess infected with methicillin-resistant Staphylococcus aureus ATCC 33591 assessed as effect on total protein levels at 1.5 to 3 mg/kg injected into shaved area of skin once daily for 4 days; assay type: organism-based; conditions: in vivo, other, 96 h; procedure, shortened: as §2
Staphylococcus aureus [6] = experiment: Growth inhibition of methicillin-resistant Staphylococcus aureus ATCC 33591 incubated for 18 hrs by broth microdilution method; assay type: functional; conditions: ATCC 33591, 18 h
Procedure, shortened: (§4)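 MRSA ATCC 33591 at ~5×10⁵ CFU/mL in MHB with graded compound concentrations vs DMSO; OD600 growth curves over 18 h; three experiments, triplicate wells. MIC by CLSI broth microdilution in CAMHB, 0.5-256 µg/mL, 18 h at 37 °C, lowest concentration with no visible growth.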

[7] = Inhibition of human ClpP (57 to 277 residues) expressed in Escherichia coli […] pre-incubated for 10 mins before Ac-WLA-AMC addition and measured after 1 hr by fluorescence based assay relative to control
Procedure, shortened: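 hClpP (3.5 μM monomer) in 25 mM Tris-HCl pH 8.0, 100 mM KCl. Preincubated 10 min at RT with inhibitor, two-fold dilutions over 8 steps from 100 μM. Then 100 μM Ac-WLA-AMC, 380/440 nm for 1 h at 37 °C, slopes normalized to DMSO. Thrice, triplicate wells.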

Staphylococcus aureus [8] = experiment: (§5) Antivirulence activity against methicillin-resistant Staphylococcus aureus ATCC 33591 infected in BALB/c mouse model of skin abscess assessed as reduction in heart histopathological changes at 1.5 to 3 mg/kg injected into shaved area of skin once daily for 4 days measured after 12 hrs post last dose by hematoxylin and eosin staining based optical microscopy; assay type: functional, organism-based
Procedure, shortened: (§6)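 Same MRSA ATCC 33591 skin-abscess model in female BALB/c mice (n=5/group), 40 µL compound at 1.5 or 3 mg/kg injected into the infected shaved skin once daily for 4 days. On day 4 infected skin and heart, liver, spleen, lung, kidney fixed in 4% paraformaldehyde, embedded, sectioned, H&E stained and examined by microscopy; PBS-treated uninfected and vehicle controls.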

[9] = Induction of hemolysis in sheep erythrocytes by measuring hemoglobin release incubated for 15 mins; assay type: cell-based, Ovis aries, Erythrocyte
Procedure, shortened: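 Serially diluted compound mixed directly with 2% sheep erythrocytes in 10 mM Tris pH 7.4, 0.9% NaCl. Buffer served as negative and water as positive control. After 1,500 rpm, 15 min spin, released hemoglobin read at 545 nm. Three experiments, triplicate tubes.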

Staphylococcus aureus [10] = experiment: Inhibition of virulence-related genes expression in methicillin-resistant Staphylococcus aureus ATCC 33591 assessed as reduction in lukS expression at 4 to 16 uM by qPCR analysis relative to control; assay type: functional, organism-based; procedure, shortened: as §3
Staphylococcus aureus [11] = experiment: as §5, with “kidney” for “heart”; assay type: functional, organism-based; procedure, shortened: as §6
[12] = target: T2, ATP-dependent Clp protease proteolytic subunit (Staphylococcus aureus (strain NCTC 8325), UniProt Q2G036); experiment: (§7) Inhibition of N-terminal His6-sumo-tagged full length Staphylococcus aureus ClpP expressed in Escherichia coli […] pre-incubated for 10 mins before Suc-LY-AMC addition and measured after 1 hr by fluorescence based assay
T2 sequence (Q2G036 whole entry): T1 sequence (whole entry)
Procedure, shortened: (§8)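 SaClpP (1 μM monomer) in 100 mM Hepes pH 7.0, 100 mM NaCl. Preincubated 10 min at RT with inhibitor, two-fold dilutions over 8 steps from 100 μM. Suc-LY-AMC at 200 μM, 380/440 nm recorded for 1 h at 37 °C, slopes normalized to DMSO. For kinact/Ki, inhibitor premixed with substrate and reaction started by enzyme, fitted by least squares. Thrice, triplicate wells.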

[13] = target: T1, ATP-dependent Clp protease proteolytic subunit (Staphylococcus aureus (strain NCTC 8325)); experiment: as §7; procedure, shortened: as §8
Staphylococcus aureus [14] = experiment: Growth inhibition of methicillin-resistant Staphylococcus aureus ATCC 33591 up to 64 uM incubated for 18 hrs by broth microdilution method; assay type: functional, organism-based; procedure, shortened: as §4
[15] = Toxicity in BALB/c mouse model of skin abscess infected with methicillin-resistant Staphylococcus aureus ATCC 33591 assessed as effect on blood urea nitrogen levels at 1.5 to 3 mg/kg injected into shaved area of skin once daily for 4 days; assay type: organism-based; conditions: in vivo, other, 96 h; procedure, shortened: as §2
[16] = Toxicity in BALB/c mouse model of skin abscess infected with methicillin-resistant Staphylococcus aureus ATCC 33591 assessed as effect on body weight at 1.5 to 3 mg/kg injected into shaved area of skin once daily for 4 days measured every day; assay type: organism-based; conditions: in vivo, other, 96 h; procedure, shortened: as §1

## CC(C)C[C@H](NC(=O)[C@H](Cc1c[nH]c2ccccc12)NC(=O)c1cc(Cl)ccc1Cl)B(O)O
[1]
  Activity: Non-Toxic
[2]
  Activity: Non-Toxic
[3]
  Activity: Active
Staphylococcus aureus [4]
  inhibition: Active
[5]
  Activity: Non-Toxic
Staphylococcus aureus [6]
  MIC: 64 to 128 µg/mL (≈ 131 to 261 µM)
[7]
  IC50: 3 to 25 µM
Staphylococcus aureus [8]
  Activity: Active
[9]
  HC50 at 0.25 h: > 500 µM
Staphylococcus aureus [10]
  inhibition: Active
Staphylococcus aureus [11]
  Activity: Active
[12]
  IC50: 900 nM
[13]
  inhibition: Dose-dependent effect
Staphylococcus aureus [14]
  growth inhibition (GI): inactive
[15]
  Activity: Non-Toxic
[16]
  Activity: Non-Toxic
